Columns and labels:
Mycoplasma fermentans = assay: Antimycoplasmal activity against Mycoplasma fermentans Pg18 after 24 to 48 hrs by broth microdilution method; assay type: functional, Mycoplasmopsis fermentans
Procedure, shortened: (§1)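 Strains were grown in SP-4 broth and stored frozen at -80 C until testing. Broth microdilution with agent concentrations expressed as % v/v. MIC was the lowest concentration preventing the broth colour change when the growth-control tube changed: pH falling from 7.5 to 7.0 for M. fermentans, rising from 6.0 to 6.5 for M. hominis. Incubation was 24–48 h. Each strain was tested six times, plus six more times on different days. Growth and sterility controls were included.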

[1] = system: Mycoplasmoides pneumoniae; assay: Antimycoplasmal activity against Mycoplasma pneumoniae M129 after 3 to 5 days by broth microdilution method
Metamycoplasma hominis = assay: Antimycoplasmal activity against Mycoplasma hominis PG21 after 24 to 48 hrs by broth microdilution method; assay type: functional; procedure, shortened: as §1

`C=CC(C)(CCC=C(C)C)OC(C)=O` (configuration not stated) [LINALYL ACETATE] was tested, and the MIC90 (Mycoplasma fermentans) was 0.12 %v/v, the MIC90 [1] was 0.015 %v/v and the MIC50 (Metamycoplasma hominis) was 0.015 %v/v. The MIC90 (Metamycoplasma hominis) was 0.015 %v/v.

`C=C(C)[C@H]1CC=C(C)CC1` [D-LIMONENE] gave an MIC90 (Mycoplasma fermentans) of 1 %v/v, an MIC90 [1] of 0.03 %v/v and an MIC50 (Metamycoplasma hominis) of 4 %v/v. The MIC90 (Metamycoplasma hominis) was 8 %v/v.

`C=CC(C)(O)CCC=C(C)C` (configuration not stated) [LINALOOL] gave an MIC90 (Mycoplasma fermentans) of 0.06 %v/v, an MIC90 [1] of 0.015 %v/v and an MIC50 (Metamycoplasma hominis) of 1 %v/v. The MIC90 (Metamycoplasma hominis) was 1 %v/v.

Source: ChEMBL document CHEMBL2021925, “In vitro antimycoplasmal activity of Citrus bergamia essential oil and its major components” (2012)
